Series [1] can be described thus: Oral bioavailability in mouse at 1 mg/kg administered via cassette dose by LC-MS/MS analysis. Type of series: ADME, organism-based. The settings on record: in vivo. The gist of the method:
(§1)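 Cassette oral dosing of mice at 1 mg/kg. Blood was sampled after dosing and centrifuged to give plasma. Plasma was deproteinized with acetonitrile containing internal standard, centrifuged, diluted with LC mobile phase and centrifuged again for analysis. Values are means of three determinations.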

For series [2], the system named is Mus musculus. Description: (§2) AUC (0 to 8 hrs) in mouse at 1 mg/kg, po administered via cassette dose by LC-MS/MS analysis. Type of series: ADME, organism-based. On the set-up: time < 8 hr, dose 1 mg/kg, route oral. The settings on record: in vivo, 8 h. An outline of the steps: as §1
Series [3] in a line: as §2. It is filed as ADME, organism-based. Details: time < 8 hr, dose 1 mg/kg, route oral. The following applies: in vivo. The gist of the method: as §1
In series [4] the test system is Mus musculus. The series can be described thus: Effect on IFNgamma expression in po dosed Balb/c mouse measured after 24 hrs by qRT-PCR analysis. It is filed as ADME, organism-based. The settings on record: in vivo. For orientation: Real-time PCR tracks product formation cycle by cycle.
A short description of series [5]: Cmax in Balb/c mouse at 10 mg/kg, po. Type of series: ADME, organism-based. On the set-up: dose 10 mg/kg, route oral. The settings on record: in vivo. The gist of the method: (§3)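 Male Balb/c mice, 7 weeks old, received intradermal ear injection of recombinant mouse IL-23 (500 ng/10 μL PBS) under isoflurane. Compound was suspended in 0.5% methylcellulose and given orally at 3, 10 or 30 mg/kg, 30 min before and 8 h after IL-23. Plasma concentration was measured in parallel with the PD assay, giving Cmax and […].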

A short description of series [6]: Cmax in Balb/c mouse at 30 mg/kg, po. Type of series: ADME, organism-based. On the set-up: dose 30 mg/kg, route oral. The settings on record: in vivo. An outline of the steps:
as §3

Series [7] in a line: AUC (0 to 24 hrs) in Balb/c mouse at 3 mg/kg, po. Type of series: ADME, organism-based. On the set-up: dose 3 mg/kg, time < 24 hr, route oral. The settings on record: in vivo. The gist of the method:
(§4)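 Male Balb/c mice, 7 weeks old, received 3, 10 or 30 mg/kg orally as a suspension in 0.5% methylcellulose. Dosing was 30 min before and 8 h after intradermal ear injection of recombinant mouse IL-23 (500 ng in 10 μL PBS). Plasma drug levels were measured alongside this PD study, and AUC was taken over 0–24 h.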

Series [8] is described as follows: AUC (0 to 24 hrs) in Balb/c mouse at 30 mg/kg, po. On the set-up: time < 24 hr, dose 30 mg/kg, route oral. The settings on record: in vivo. It is filed as ADME, organism-based. The gist of the method: as §4
Series [9] can be described thus: Cmax in Balb/c mouse at 3 mg/kg, po. Type of series: ADME, organism-based. On the set-up: dose 3 mg/kg, route oral. The settings on record: in vivo. An outline of the steps:
as §3

The nature of series [10]: AUC (0 to 24 hrs) in Balb/c mouse at 10 mg/kg, po. Type of series: ADME, organism-based. On the set-up: time < 24 hr, dose 10 mg/kg, route oral. The following applies: in vivo. An outline of the steps: as §4
The species named for series [11] is Mus musculus. The series can be described thus: animal or person. The following applies: Balb/c, po.
Series [12] relates to Mus musculus. The series can be described thus: Drug uptake in po dosed Balb/c mouse. It is filed as ADME, organism-based. The settings on record: in vivo. An outline of the steps:
as §3

Structures are written as SMILES.

This is an account of results in ChEMBL document CHEMBL4177746, “Discovery of orally efficacious RORγt inverse agonists. Part 2: Design, synthesis, and biological evaluation of novel tetrahydroisoquinoline derivatives” (Bioorg Med Chem, 2018).

What is called bioavailability is dose-corrected exposure relative to a reference, in per cent. The term AUC denotes concentration integrated over time. A higher AUC goes with high exposure. A word on the AUC(0-t): it is exposure summed from dosing to a finite time, without extrapolation to infinity. In general, Cmax refers to the peak of the concentration-time curve. The ED50 is the dose that gives a 50% effect, or the effect in half of the subjects. Low values mean greater potency, high ones weaker potency.

As to `COc1ccc([C@H](C(=O)Nc2cc(F)c([Si](C)(C)C)c(F)c2)N(C)C(=O)c2cc(O)no2)cc1`, the bioavailability in series [1] amounted to 18%. In series [2], this compound registered an exposure (AUC) of 374 ng·h/mL.

In the case of `COc1ccc2c(c1)CCN(C(=O)c1cc(O)no1)[C@H]2C(=O)Nc1cc(F)c([Si](C)(C)C)c(F)c1`, in series [1], the bioavailability was found to be 11%. In series [3], this compound came in with an exposure AUC(0-t) at 8 h of 200 ng·h/mL.

`COc1ccc2c(c1)CCN(C(=O)CC1SC(=O)NC1=O)[C@H]2C(=O)Nc1cc(F)c([Si](C)(C)C)c(F)c1` (stereo not given in full): the bioavailability in series [1] was found to be 13%. In addition, the exposure AUC(0-t) at 8 h in series [3] is 120 ng·h/mL.

On to `COc1ccc2c(c1)CCN(C(=O)CCCCC(=O)O)[C@H]2C(=O)Nc1cc(F)c([Si](C)(C)C)c(F)c1`, for which the bioavailability in series [1] stood at 84%. Further, the area under the curve AUC(0-t) at 8 h in series [3] was determined as 1030 ng·h/mL.

Regarding `COc1ccc2c(c1)CCN(C(=O)CC(C)(C)CC(=O)O)[C@H]2C(=O)Nc1cc(F)c([Si](C)(C)C)c(F)c1`, the bioavailability in series [1] was 40%. This compound returned an AUC(0-t) at 8 h in series [3] of 2270 ng·h/mL.

For `COc1ccc2c(c1)CCN(C(=O)CC(C)CC(=O)O)[C@H]2C(=O)Nc1cc(F)c([Si](C)(C)C)c(F)c1` (stereo not given in full), the bioavailability in series [1] was 65%. Further, the exposure AUC(0-t) at 8 h in [3] came to 2500 ng·h/mL.

Consider `COc1ccc2c(c1)CCN(C(=O)CCCC(N)=O)[C@H]2C(=O)Nc1cc(F)c([Si](C)(C)C)c(F)c1`, for which the bioavailability in series [1] turned out to be 14%. Besides, in [3], the exposure AUC(0-t) at 8 h is 92 ng·h/mL.

In [1], `COc1ccc2c(c1)CCN(C(=O)CC(C)(O)CC(=O)O)[C@H]2C(=O)Nc1cc(F)c([Si](C)(C)C)c(F)c1` (stereo not given in full) displayed a bioavailability of 34%. In [3], this compound showed an area under the curve AUC(0-t) at 8 h of 159 ng·h/mL.

In [1], `COc1ccc2c(c1)OCCN(C(=O)c1cc(O)no1)[C@H]2C(=O)Nc1cc(F)c([Si](C)(C)C)c(F)c1` displayed a bioavailability of 9%. For the same compound, the area under the curve AUC(0-t) at 8 h in [3] was found to be 29.5 ng·h/mL.

On to `COc1ccc2c(c1)CCN(C(=O)/C=C/C(=O)O)[C@H]2C(=O)Nc1cc(F)c([Si](C)(C)C)c(F)c1`, for which, in [1], the bioavailability amounted to 51%. For the same compound, in [3], the AUC(0-t) at 8 h is 619 ng·h/mL.

Take `COc1ccc([C@H](C(=O)Nc2cc(F)c([Si](C)(C)C)c(F)c2)N(C)C(=O)CCC(=O)O)cc1`: in series [1], the bioavailability turned out to be 8.5%. This compound also displayed an AUC(0-t) at 8 h in [3] of 162 ng·h/mL.

Regarding `COc1ccc2c(c1)CCN(C(=O)CCC(=O)O)[C@H]2C(=O)Nc1cc(F)c([Si](C)(C)C)c(F)c1`, the bioavailability in [1] stood at 51%. In series [3], this compound displayed an AUC(0-t) at 8 h of 2500 ng·h/mL.

As to `COc1ccc2c(c1)CCN(C(=O)CCCC(=O)O)[C@H]2C(=O)Nc1cc(F)c([Si](C)(C)C)c(F)c1`, the Activity entry in series [4] was “Non-Toxic”. In addition, the maximum concentration (Cmax) in [5] came to 7720 ng/mL; in series [6] it was 19000 ng/mL; in series [9] it was 1630 ng/mL. The compound also yielded a bioavailability in series [1] of 94%. The same compound gave an AUC(0-t) at 8 h in series [3] of 6890 ng·h/mL. The area under the curve AUC(0-t) at 24 h in series [7] worked out at 10700 ng·h/mL; in [8], 159000 ng·h/mL; in series [10], 48000 ng·h/mL. Besides, the ED50 in series [11] was found to be 2.8 mg/kg. For the same compound, in series [12], the Drug uptake entry is given as “Dose-dependent effect”.
